Screening data deposited in PubChem BioAssay by The Scripps Research Institute Molecular Screening Center.
V1aR counter: agonists of human V1a receptor, primary screen, counter-screen for OXTR agonist project, fluorescence, CHO-V1R cells; AID 2797, 2010; actives 0.25% (n = 320,000); Vasopressin V1a receptor (Homo sapiens), P37288; Fluo-8 calcium fluorescence, agonist mode; 0% DMSO, 100% 3 nM vasopressin; activation, % at 3 µM;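 active means activation above the mean activation of all tested compounds plus 3 SD, per screening run, cut at about 20% in these data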;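 further: signal is peak over basal fluorescence ratio across a 100 second FLIPR read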
TAAR1 antagonist: human TAAR1 antagonists, primary screen, Fluo-8 calcium fluorescence, CHO RD-HGA16 cells; Trace amine-associated receptor 1 (Homo sapiens), Q96RJ0; AID 624466, 2012; actives 1.5% (n = 360,000); inhibition, % at 3 µM; antagonist;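 active means inhibition above a per-plate cutoff, the mean inhibition of test compounds on that plate plus 3 SD, cut at about 49% in these data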;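 further: 0% = DMSO plus EC80 beta-PEA response and 100% = DMSO alone without agonist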
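Material: CHO RD-HGA16 cells bearing hTAAR1; compound dosing: one-point dosing, 3 µM nominal final; schedule: dye loading 75 min at 37 °C, then 30 min room temperature; measured by: calcium fluorescence with Fluo-8; control set: vehicle and agonist controls; replication: n of 1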
OXTR agonist: human OXTR agonists, primary screen, fluorescence, CHO-OTR cells, Fluo-8 calcium; Oxytocin receptor (Homo sapiens), P30559; activation, % at 3 µM; Fluo-8 calcium fluorescence; normalized: DMSO 0%, oxytocin 100%; actives 0.32% (n = 320,000);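 active means activation above the mean of all tested compounds plus 3 SD, cutoff set per screening run, cut at about 20% in these data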;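 further: peak over basal fluorescence ratio from a 100 s FLIPR kinetic read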
Target sequence (P30559 whole entry, looked up): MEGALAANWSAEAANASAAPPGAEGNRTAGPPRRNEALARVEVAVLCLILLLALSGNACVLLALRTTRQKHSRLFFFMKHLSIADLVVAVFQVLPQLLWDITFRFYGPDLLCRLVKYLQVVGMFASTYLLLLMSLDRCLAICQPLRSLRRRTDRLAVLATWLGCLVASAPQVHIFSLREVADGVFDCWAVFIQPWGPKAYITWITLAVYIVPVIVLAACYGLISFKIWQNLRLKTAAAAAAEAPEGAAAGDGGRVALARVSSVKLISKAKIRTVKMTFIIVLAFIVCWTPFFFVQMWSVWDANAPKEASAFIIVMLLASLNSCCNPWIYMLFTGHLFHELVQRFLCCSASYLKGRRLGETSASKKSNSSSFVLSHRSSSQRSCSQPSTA
TAAR1 ag: human TAAR1 agonists, primary screen, Fluo-8 calcium fluorescence, CHO RD-HGA16 cells | Trace amine-associated receptor 1 (Homo sapiens), Q96RJ0 | vehicle wells 0%, saturating PEA agonist 100% | AID 624467, 2012 | activation, % at 3 µM | actives 0.99% (n = 360,000);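 active means activation above the mean activation of all test compounds in the run plus 3 SD, cut at about 38% in these data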
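System: CHO-derived RD-HGA16 cells with stable Gα16 and human TAAR1 / Times: 17-24 h plating, Fluo-8 75 min 37 °C, 30 min RT / Technique: calcium-sensitive Fluo-8 signal, excitation 470-495, emission 515-575 nm / Measure: % activation relative to PEA EC100 response / Benchmarks: DMSO and PEA EC100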
OXTR potentiator: human OXTR potentiators, primary screen, fluorescence, CHO-OTR cells, Fluo-8 calcium; Oxytocin receptor (Homo sapiens), P30559; Fluo-8 calcium fluorescence, potentiator mode; 0% = oxytocin EC15, 100% = EC100; activation, % at 3 µM; actives 0.061% (n = 320,000); AID 2445, 2010;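 active means activation above that plate's cutoff, the mean activation of tested compounds plus 3 SD, cut at about 6.6% in these data, passing the limit was not always enough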;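 further: 100% uses oxytocin at 75 nM as the full agonist control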
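Assay system: CHO cell line stably expressing human OTR. Reagent: EC15 oxytocin agonist. Dosing: single dose, 3.0 µM nominal final compound concentration. Timing: compound 6 min at room temperature before oxytocin, 100 s read. Signal: kinetic Fluo-8 calcium fluorescence. Controls: oxytocin EC15 low and EC100 high.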
* hit, by the source's call; nt = no result given. Shown are actives, neighbours in structure and some others; about 2.3% of the full set was active somewhere.

SMILES	V1aR counter	TAAR1 antagonist	OXTR agonist	TAAR1 ag	OXTR potentiator
O=C(CSc1nnnn1C1CC2CCC1C2)Nc1ccnc2ccccc12 (stereo not drawn)	11	52*	17	25	-18
COC(=O)[C@]12C[C@H](CC(=O)NCc3cccc(C(F)(F)F)c3)C(=O)N(CCC3=CCCCC3)C1=C[C@H](C(C)(C)C)O[C@@H]2C	nt	-14	nt	-1	nt
CCCCCCCCN1C(=O)[C@@H](CC(=O)N2CCC(c3ccccc3)CC2)C[C@@]2(C(=O)OC)C1=C[C@H](C(C)(C)C)O[C@@H]2C	nt	-32	nt	3	nt
O=C(N/N=C/c1cccnc1)c1cccc(NC(=O)c2cccc(Br)c2)c1	4	51*	1	15	-13
CC1ON=C(c2ccc(F)cc2)NC1=O (stereo not drawn)	nt	-17	nt	1	nt
N#C/C(=C\c1ccc2c(c1)OCCO2)C(=O)Nc1nccs1	-1	6	-1	-1	-4
CCN1C(=O)/C(=C/c2ccc(N3CCCC3)cc2)NC1=S	91*	82*	110*	84*	-20
CCCn1cc(CCC(=O)Nc2ccc(Oc3cccnc3)cc2)c2ccccc21	nt	29	nt	-2	nt
C[C@H](O)[C@@H]1CN2CCc3ccc(-c4ccc5c(c4)OCO5)cc3[C@@H]2C[C@@H]1N(C)Cc1cc(Cl)cc(Cl)c1	nt	-11	nt	0	nt
CCCC(C(=O)Nc1ccc(S(=O)(=O)N2CCCC2)cc1)c1ccccc1 (stereo not drawn)	6	26	10	41*	-5
CCCCNc1nc(NCc2ccccc2)nc2ccccc12	nt	92*	nt	78*	nt
CCCCOC(=O)Cn1c(=N)n(CCC)c2ccccc21	0	-26	0	2	-15
O=C(NCCN1CCC(n2c(=O)[nH]c3ccccc32)CC1)c1cccc2c1-c1ccccc1C2=O	nt	59*	nt	10	nt
Cc1ccc(NC(=O)Cn2cccc2)cc1C	0	12	-1	8	-2
CCN(c1nc(N)c(C(=O)N=C(N)N)nc1Cl)C(C)C	1	-14	1	2	5
COc1ccc(-c2cc(NC(C)=O)c3ncc(-c4ccccc4)n3c2)cc1OC	nt	17	nt	6	nt
COC(=O)[C@]12C[C@H](CC(=O)N3CCCC3)C(=O)N(CCC3=CCCCC3)C1=C[C@H](COCc1ccccc1)O[C@@H]2C	nt	-23	nt	-2	nt
Cc1ccc(C2C(C#N)=C(N)SC(N)=C2C#N)cc1	nt	48	nt	50*	nt
CCCNC(=O)C[C@H]1C[C@H]2c3cc(NC(=O)Nc4ccc(F)cc4)ccc3O[C@H]2[C@@H](CO)O1	nt	-11	nt	2	nt
CCCCCC(=O)N1C[C@@H](n2cc(C3CC3)nn2)[C@H](O)C[C@@H]1c1ccccc1	nt	0	nt	4	nt
O=C(Nc1nc(-c2ccc(S(=O)(=O)N3CCCC3)cc2)cs1)C1COc2ccccc2O1 (stereo not drawn)	2	57*	1	23	-8
CCOc1ccc(NC(=O)CNC(=O)c2nn(-c3ccc(OC)c(OC)c3)c(=O)c3ccccc23)cc1	4	46	3	21	-11
CC(=O)c1c(C)[nH]c(C(=O)CSc2nnc(-c3ccccc3)o2)c1C	9	56*	11	33	-16
CC(C(=O)NC1CCCc2ccccc21)N1C(=O)C2CCCCC2C1=O (stereo not drawn)	0	-4	-1	1	-7
CN(C)S(=O)(=O)c1ccc2c(c1)/C(=C/c1cc3c([nH]1)CCCC3)C(=O)N2	25*	43	35*	21	-12
SMILES	V1aR counter	TAAR1 antagonist	OXTR agonist	TAAR1 ag	OXTR potentiator
COC(=O)c1c(C(=O)OC)c2ccccn2c1C(=O)c1ccc([N+](=O)[O-])cc1	2	2	-2	6	-13
O=C(CCSCc1ccc(Cl)cc1)NCCC1=CCCCC1	0	0	-2	4	-5
NC(=O)c1ccsc1NC(=O)COC(=O)Cc1cccc2ccccc12	9	73*	11	34	-31
CCCCCCCCCCCCCCCC[n+]1ccc(/C=N/O)cc1	8	78*	14	22	-8
COc1ccc(-c2csc(NC(=O)CN3C(=O)C4CC=CCC4C3=O)n2)cc1OC (stereo not drawn)	4	27	4	12	-11
C=CCc1cc(Cl)ccc1OCCOCCN(C)C	0	-2	2	3	-12
Cc1nc2ccccc2n1CCc1ccccc1	-1	-1	-1	5	3
O=C(CCl)NC(Cc1ccccc1)C(=O)OCC(=O)c1ccc(-c2ccccc2)cc1 (stereo not drawn)	nt	60*	nt	5	nt
CCCN(CCC)S(=O)(=O)c1ccc(C(=O)N2CCC(=O)c3ccccc32)cc1	2	60*	-1	7	-12
O=C(Nc1ccc(Cl)c(Cl)c1)C1=Cc2ccccc2OC1	4	60*	0	9	-28
COc1ccc(NC(=O)c2ccc(COc3ccccc3Br)o2)cc1OC	1	80*	0	4	-14
Cc1nc2ccc(NC(=O)Cc3ccccc3F)cc2s1	0	9	0	-1	1
CC(C)c1ccc(NC(=O)Nc2nc(C(N)c3ccccc3)cs2)cc1 (stereo not drawn)	nt	10	nt	45*	nt
O=[N+]([O-])c1cccc(C2NCC(c3ccccc3Cl)c3c2[nH]c2ccccc32)c1 (stereo not drawn)	345*	15	243*	14	-22
CCCCC(=O)Nc1cc([N+](=O)[O-])ccc1Cl	-1	-15	-1	2	6
COc1ccc(C(=O)CSc2nnc(CN3CCCCC3)n2-c2ccc(Cl)cc2)cc1OC	15	7	17	44*	-18
CCOC(=O)CSc1nc2ccc(NC(=O)CSc3nnnn3Cc3ccccc3)cc2s1	1	53*	0	11	-2
C=CCN1C(=O)/C(=C/c2ccc(OCC(=O)O)cc2)S/C1=N/c1nccs1	0	-8	-2	8	-2
CN(C)c1ccc(CC(=O)N2CCCC(c3cc(C(=O)Nc4ccc(C(C)(C)C)cc4)no3)C2)cc1 (stereo not drawn)	nt	55*	nt	2	nt
Cc1ccc(C)c(Nc2ccc3nonc3c2[N+](=O)[O-])c1	nt	-2	nt	2	nt
